Experimental data from ChEMBL document CHEMBL4043131, “New prodrugs of two pyrimidine acyclic nucleoside phosphonates: Synthesis and antiviral activity” (Bioorg Med Chem, 2017).
Activity calls are given as the source filed them. The calls are words filed in the database; no cut-off is given here.

Columns and labels:
[1] = Selectivity index, ratio of CC50 for HEL cells to EC50 for wild type Herpes simplex virus 1 KOS infected in HEL cells; assay type: toxicity, cell-based; conditions: human, read-out: Ratio CC50/EC50
Procedure, shortened: (§1)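 EC50 is the concentration halving cytopathicity in HEL cells infected with 100 CCID50 HSV. […] Cells were counted by Coulter counter, and CC50 was read from plots of cell number (% of untreated) versus concentration. SI = CC50/EC50.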

[2] = tested on: HEL; test: Cytotoxicity against HEL cells assessed as reduction in cell growth after 3 days by coulter counter method; assay type: cell-based; conditions: human, hel, 72 h
Procedure, shortened: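 HEL cells were seeded at 5 × 10³ cells/well and grown for 24 h, then given medium containing graded compound concentrations. After 3 days at 37 °C, cells were counted by Coulter counter.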

[3] = tested on: Human alphaherpesvirus 3; test: Antiviral activity against wild type thymidine kinase expressing Varicella-Zoster virus Oka infected in HEL cells assessed as inhibition of virus-induced plaque formation; assay type: functional, cell-based; conditions: Human alphaherpesvirus 3, Oka
Procedure, shortened: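 Confluent HEL cultures were inoculated with 20 PFU of VZV and incubated with varying compound concentrations. Plaques were counted once formation was complete in untreated infected controls.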

[4] = tested on: Human respirovirus 3; test: Antiviral activity against Parainfluenza virus 3 infected in African green monkey Vero cells assessed as inhibition of virus-induced cytopathic effect; assay type: functional
Procedure, shortened: (§2)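 Confluent cell monolayers were infected with 100 CCID50 of virus (1 CCID50 = dose infecting 50% of cultures) and incubated with varying compound concentrations. Cytopathicity was scored once complete in untreated infected controls.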

[5] = tested on: Vaccinia virus; test: Antiviral activity against Vaccinia virus Lederle infected in HEL cells assessed as inhibition of virus-induced cytopathic effect; assay type: functional, cell-based; conditions: Orthopoxvirus vaccinia
[6] = tested on: Influenza A virus; test: Antiviral activity against Influenza A virus (H1N1) infected in HEL cells assessed as inhibition of virus-induced cytopathic effect; assay type: functional, cell-based
[7] = Selectivity index, ratio of CC50 for HEL cells to EC50 for wild type thymidine kinase-deficient Varicella-Zoster virus 07-1 infected in HEL cells; assay type: toxicity, cell-based; conditions: human, read-out: Ratio CC50/EC50
[8] = tested on: Human alphaherpesvirus 2; test: Antiviral activity against Herpes simplex virus 2 G infected in HEL cells assessed as inhibition of virus-induced cytopathic effect; assay type: functional, cell-based; conditions: Human alphaherpesvirus 2, strain G; procedure, shortened: as §2
[9] = tested on: Influenza A virus H3N2; test: Antiviral activity against Influenza A virus H3N2 infected in HEL cells assessed as inhibition of virus-induced cytopathic effect; assay type: functional, cell-based
[10] = tested on: Human alphaherpesvirus 1; test: Antiviral activity against wild type Herpes simplex virus 1 KOS infected in HEL cells assessed as inhibition of virus-induced cytopathic effect; assay type: functional, cell-based; conditions: Human alphaherpesvirus 1, KOS
[11] = tested on: Human alphaherpesvirus 1; test: Antiviral activity against thymidine kinase-deficient ACV-resistant Herpes simplex virus 1 KOS infected in HEL cells assessed as inhibition of virus-induced cytopathic effect; assay type: functional, cell-based; conditions: Human alphaherpesvirus 1, KOS
[12] = Selectivity index, ratio of CC50 for HEL cells to EC50 for thymidine kinase-deficient ACV-resistant Herpes simplex virus 1 KOS infected in HEL cells; assay type: toxicity, cell-based; conditions: human, read-out: Ratio CC50/EC50; procedure, shortened: as §1
[13] = Selectivity index, ratio of CC50 for HEL cells to EC50 for wild type thymidine kinase expressing Varicella-Zoster virus Oka infected in HEL cells; assay type: toxicity, cell-based; conditions: human, read-out: Ratio CC50/EC50
[14] = tested on: Coxsackievirus B4; test: Antiviral activity against Coxsackie virus B4 infected in human HeLA cells assessed as inhibition of virus-induced cytopathic effect; assay type: functional, cell-based; procedure, shortened: as §2
[15] = Selectivity index, ratio of CC50 for HEL cells to EC50 for Herpes simplex virus 2 G infected in HEL cells; assay type: toxicity, cell-based; conditions: human, read-out: Ratio CC50/EC50; procedure, shortened: as §1
[16] = tested on: Human betaherpesvirus 5; test: Antiviral activity against Human cytomegalovirus AD169 infected in HEL cells assessed as inhibition of virus-induced cytopathic effect; assay type: functional, cell-based; conditions: Human betaherpesvirus 5, AD169, HEL; procedure, shortened: as §2
[17] = tested on: Influenza B virus; test: Antiviral activity against influenza B virus infected in HEL cells assessed as inhibition of virus-induced cytopathic effect; assay type: functional, cell-based
[18] = tested on: Vesicular stomatitis virus; test: Antiviral activity against Vesicular stomatitis virus infected in HEL cells assessed as inhibition of virus-induced cytopathic effect; assay type: functional, cell-based
[19] = Antiviral activity against Respiratory syncytial virus A strain long infected in human HeLA cells assessed as inhibition of virus-induced cytopathic effect; assay type: functional, cell-based; procedure, shortened: as §2
[20] = tested on: Sindbis virus; test: Antiviral activity against Sindbis virus infected in African green monkey Vero cells assessed as inhibition of virus-induced cytopathic effect; assay type: functional; procedure, shortened: as §2
[21] = tested on: Feline coronavirus; test: Antiviral activity against Feline coronavirus infected in CRFK cells assessed as inhibition of virus-induced cytopathic effect; assay type: functional, cell-based
[22] = tested on: Mammalian orthoreovirus 1; test: Antiviral activity against Reovirus-1 infected in African green monkey Vero cells assessed as inhibition of virus-induced cytopathic effect; assay type: functional; procedure, shortened: as §2
[23] = tested on: Human alphaherpesvirus 3; test: Antiviral activity against wild type thymidine kinase-deficient Varicella-Zoster virus 07-1 infected in HEL cells assessed as inhibition of virus-induced plaque formation; assay type: functional, cell-based; conditions: Human alphaherpesvirus 3, 07-1, HEL
Procedure, shortened: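 HEL fibroblast monolayers were infected with 20 PFU of VZV and kept with varying compound concentrations. Plaques were counted once formation was complete in untreated infected controls.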

[24] = tested on: Punta Toro virus; test: Antiviral activity against Punta Toro virus infected in African green monkey Vero cells assessed as inhibition of virus-induced cytopathic effect; assay type: functional; procedure, shortened: as §2
[25] = tested on: Human betaherpesvirus 5; test: Antiviral activity against Human cytomegalovirus Davis infected in HEL cells assessed as inhibition of virus-induced cytopathic effect; assay type: functional, cell-based; conditions: Human betaherpesvirus 5, Davis; procedure, shortened: as §2
[26] = Selectivity index, ratio of CC50 for HEL cells to EC50 for Human cytomegalovirus Davis infected in HEL cells; assay type: toxicity, cell-based; conditions: read-out: Ratio CC50/EC50
[27] = Selectivity index, ratio of CC50 for HEL cells to EC50 for Human cytomegalovirus AD169 infected in HEL cells; assay type: toxicity, cell-based; conditions: read-out: Ratio CC50/EC50

SMILES | CC50 [2] [nM] | EC50 [3] [nM] | Activity [4] | EC50 [5] [nM] | Activity [6] | EC50 [8] [nM] | Activity [9] | EC50 [10] [nM] | EC50 [11] [nM] | Activity [14] | EC50 [16] [nM] | Activity [17] | Activity [18] | Activity [19] | Activity [20] | Activity [21] | Activity [22] | EC50 [23] [nM] | Activity [24] | EC50 [25] [nM] | other results
Nc1cc(OCCOCP(=O)(O)O)nc(N)n1 | 90300 | 2070 | inactive | > 100000 | inactive | 20000 | inactive | 45000 | 54000 | inactive | > 100000 | inactive | inactive | inactive | inactive | inactive | inactive | 4720 | inactive | > 100000 | selectivity ratio [1]: 1.72 to 4.5; selectivity ratio [7]: 19 to 44; selectivity ratio [12]: 1.72 to 4.5; selectivity ratio [13]: 19 to 44; selectivity ratio [15]: 1.72 to 4.5
CCCCCCCCCCCCCCCCCCOCCOP(=O)(O)COCCn1cnc(N)nc1=O | 79200 | 320 | inactive | > 100000 | inactive | 150 | inactive | 350 | 200 | inactive | 1120 | inactive | inactive | inactive | inactive | inactive | inactive | 790 | inactive | 240 | selectivity ratio [1]: 226 to 528; selectivity ratio [26]: 71 to 330; selectivity ratio [7]: 100 to 248; selectivity ratio [12]: 226 to 528; selectivity ratio [13]: 100 to 248; selectivity ratio [15]: 226 to 528; selectivity ratio [27]: 71 to 330
CCOC(=O)[C@H](Cc1ccccc1)NP(=O)(O)COCCn1cnc(N)nc1=O | > 100000 | > 100000 | inactive | > 100000 | inactive | > 100000 | inactive | > 100000 | > 100000 | inactive | > 100000 | inactive | inactive | inactive | inactive | inactive | inactive | > 100000 | inactive | > 100000 | –
COP(=O)(O)COCCn1cnc(N)nc1=O | > 100000 | > 100000 | inactive | > 100000 | inactive | > 100000 | inactive | > 100000 | > 100000 | inactive | > 100000 | inactive | inactive | inactive | inactive | inactive | inactive | > 100000 | inactive | > 100000 | –
CC(C)(C)C(=O)OCOP(=O)(COCCn1cnc(N)nc1=O)OCOC(=O)C(C)(C)C | 46000 | 650 | inactive | 152000 | inactive | 1260 | inactive | 840 | 730 | inactive | 3240 | inactive | inactive | inactive | inactive | inactive | inactive | 1320 | inactive | 970 | selectivity ratio [1]: 37 to 63; selectivity ratio [26]: 14 to 47; selectivity ratio [7]: 35 to 71; selectivity ratio [12]: 37 to 63; selectivity ratio [13]: 35 to 71; selectivity ratio [15]: 37 to 63; selectivity ratio [27]: 14 to 47
CCCCCCCCCCCCCCCCNC(=O)[C@@H](N)Cc1ccc(OP(=O)(COCCn2cnc(N)nc2=O)Oc2ccc(C[C@H](N)C(=O)NCCCCCCCCCCCCCCCC)cc2)cc1 | – | 580 | inactive | > 100000 | inactive | 400 | inactive | 600 | 400 | inactive | 2160 | inactive | inactive | inactive | inactive | inactive | inactive | 290 | inactive | 480 | selectivity ratio [1]: 45 to 68; selectivity ratio [26]: 13 to 56; selectivity ratio [7]: 47 to 93; selectivity ratio [12]: 45 to 68; selectivity ratio [13]: 47 to 93; selectivity ratio [15]: 45 to 68; selectivity ratio [27]: 13 to 56
